Screens from PubChem BioAssay.
Only some compounds are listed: those with a hit (about 3.7% of all), similar ones and a draw of the others.
ROMK mod = ROMK potassium channel modulators, primary screen, cell-based, thallium flux, MLSMR library | ATP-sensitive inward rectifier potassium channel 1 (Homo sapiens), P48048 | Tet-inducible ROMK, thallium flux fluorescence; actives lie on both sides | B-score at 10 µM | 130,000 tested, 2% active;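 active = signal ratio slope over the read window, or its plate-corrected B-score, at least 3 SD from the plate mean, either direction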;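 note: B-score of the F/F0 ratio slope over 7 to 12 s after thallium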
Cl transport mod = KCC2 cotransporter modulators, thallium flux, primary screen, cell-based, HEK293 KCC2, FluoZin-2 fluorescence, MLSMR. KCC2 cells, thallium flux FluoZin-2 fluorescence. B-score of Tl+ flux slope (higher = more flux/activation; lower = inhibition) at 10 µM. 190,000 tested, 2.2% active. AID 1456, 2008;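 active = thallium flux slope and its plate-corrected score both differing from the plate sample mean at a set confidence after two filtering rounds, in either direction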;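 note: slope of fluorescence scaled to starting intensity during 10 to 20 s after thallium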
Calpain2 inh = inhibitors of pig calpain II, primary screen, biochemical, fluorogenic peptide substrate, 1536-well; 220,000 tested, 0.37% active; inhibition, % at 16 µM; purified calpain II, 30 min; AID 1236, 2008;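 active = inhibition above about 50%, limit read from the data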
PKD1 kinase inh = inhibitors of human PKD1 kinase, biochemical, fluorescence polarization; 200,000 tested, 0.056% active; Serine/threonine-protein kinase D1 (Homo sapiens), Q15139; AID 797, 2007; PKD1 kinase fluorescence polarization assay; inhibition, % (test concentration not listed); in the data active = inhibition above about 50%
Mdm2 ligase inh = MDM2-luciferase reporter signal enhancers, primary screen, MDM2 E3 ligase inhibitor project, cell-based, luminescence, 1536-well. AID 1230, 2008. E3 ubiquitin-protein ligase Mdm2 (Homo sapiens), Q00987. signal enhancement, % at 5 µM. 210,000 tested, 0.11% active. cell-based MDM2 ubiquitination luciferase reporter, 2 h; 0 = plate control, 100 = twice control, blank-subtracted;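 active = signal enhancement of 30% or more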;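 note: luminescence tracks abundance of the self-degrading MDM2-luciferase fusion protein; higher signal means inhibition of MDM2 E3 ligase activity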
Target sequence (Q00987 whole entry, looked up, the tested form may be a part): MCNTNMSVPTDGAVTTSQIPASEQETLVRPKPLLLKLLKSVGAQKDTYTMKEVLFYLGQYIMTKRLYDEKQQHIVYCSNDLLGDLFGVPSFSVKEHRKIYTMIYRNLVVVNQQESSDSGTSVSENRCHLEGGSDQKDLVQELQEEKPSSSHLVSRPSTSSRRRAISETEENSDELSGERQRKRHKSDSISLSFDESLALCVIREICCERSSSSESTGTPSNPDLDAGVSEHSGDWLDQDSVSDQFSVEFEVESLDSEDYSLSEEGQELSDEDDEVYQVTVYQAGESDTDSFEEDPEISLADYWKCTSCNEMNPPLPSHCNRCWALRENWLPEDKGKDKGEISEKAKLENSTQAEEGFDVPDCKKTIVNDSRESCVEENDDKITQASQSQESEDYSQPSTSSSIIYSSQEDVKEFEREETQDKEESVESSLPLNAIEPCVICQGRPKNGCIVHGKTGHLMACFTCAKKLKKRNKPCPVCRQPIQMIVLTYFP
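Test system: mammalian cells stably expressing self-ubiquitinating, self-degrading MDM2 E3–luciferase fusion; Amount: 2000 cells in each well; Medium: DMEM; Schedule: 4 h settle plus 2 h compound, 37 °C; Technique: SteadyLite luciferase luminescence after 15 min room-temperature reagent incubation; Benchmarks: plate control and blank wells.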
Arbovirus inh = antivirals against arbovirus infection, primary screen, cell-based, full library, 10K replicate subset; AID 1251, 2008; inhibition, % at 10 µM; 200,000 tested, 0.37% active; arbovirus infection cell-based antiviral screen; in the data active = inhibition above about 30%
ROMK hit retest = ROMK channel modulator hit retest, confirmation, cell-based, thallium flux, duplicate, resupplied hits. shares compounds with ROMK mod. fluorescence ratio; hits give low values. normalized thallium flux (F/F0 slope) at 10 µM. 3,000 tested, 54% active. AID 1917, 2009;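 active = Flux at 10 µM at least 3 SD below or above vehicle control mean in one or both replicates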
Starred values were filed as active, the others as inactive.

Cc1ccc(S(=O)(=O)N(C)CC(=O)OCC(=O)N2CCN(c3ccccc3)CC2)cc1 was read as ROMK mod -0.25, Cl transport mod 0.058, Calpain2 inh -6, PKD1 kinase inh -10, Mdm2 ligase inh -10 and Arbovirus inh -4.
NNC(=O)c1nc(Cl)c(Cl)c(N)c1Cl was read as ROMK mod -0.39, Cl transport mod 0.011, Calpain2 inh -13 and Mdm2 ligase inh -3.
Screening CCN(CC)S(=O)(=O)c1ccc(N2CCOCC2)c(NC(=O)Cc2ccc(Cl)cc2)c1 returned Cl transport mod 0.0071, Calpain2 inh 20, PKD1 kinase inh 7, Mdm2 ligase inh -17, Arbovirus inh 2 and ROMK hit retest 0.07.
For CC(C)(C)c1cc(C(=O)NCc2cc(F)cc3c2OCOC3)n(Cc2ccccc2)n1 the results were Cl transport mod -0.9, Calpain2 inh 1, Mdm2 ligase inh -13 and ROMK hit retest 0.08.
For CCCOc1ccc(-c2cc(C(=O)NCC3CCCO3)c3ccccc3n2)cc1 (stereo unspecified) the results were ROMK mod -4.2*, Cl transport mod 0.24, Calpain2 inh -219, PKD1 kinase inh 6, Mdm2 ligase inh -10, Arbovirus inh -1 and ROMK hit retest inconclusive.
Cc1ccc(Cn2c(CN3CCN(C(=O)c4ccco4)CC3)nc3c2c(=O)n(C)c(=O)n3C)cc1 was read as ROMK mod 2.6*, Calpain2 inh -22, PKD1 kinase inh 14, Mdm2 ligase inh -16, Arbovirus inh 10 and ROMK hit retest 0.092.
Screening COc1ccc(C(C[N+](=O)[O-])c2c(-c3ccccc3)cc3ccccn23)cc1 (stereo unspecified) returned ROMK mod -3.7*, Cl transport mod -0.44, Calpain2 inh -102, PKD1 kinase inh -7, Mdm2 ligase inh -1, Arbovirus inh 2 and ROMK hit retest 0.084.
Screening Cc1c(C2C(C#N)=C(N)N(c3cccc([N+](=O)[O-])c3)C3=C2C(=O)CCC3)cnn1C (stereo unspecified) returned ROMK mod 1.2, Cl transport mod 1, Calpain2 inh -11, PKD1 kinase inh 9, Mdm2 ligase inh 2 and Arbovirus inh 4.
Screening O=C(c1cccc([N+](=O)[O-])c1)c1ccccn1 returned Cl transport mod 0.074, Calpain2 inh 8, Mdm2 ligase inh -6 and ROMK hit retest inconclusive.
`Cc1cc(C)nc(SCc2nnc(SCC(=O)Nc3ccc(Cl)c(C(F)(F)F)c3)o2)n1` gave ROMK mod -3.9*, Cl transport mod -0.33, Calpain2 inh -6, PKD1 kinase inh 0, Mdm2 ligase inh -5, Arbovirus inh 2 and ROMK hit retest 0.064*.
Screening CC(C)[C@H](NC(=O)c1ccc(C(C)(C)C)cc1)C(=O)Nc1nnc(C2CC2)s1 returned Cl transport mod -0.014, Calpain2 inh 41, PKD1 kinase inh 2, Mdm2 ligase inh -8 and Arbovirus inh 10.
For O=C(COc1ccc(Cl)cc1Cl)NNC(=S)NCc1ccco1 the results were ROMK mod -1.7, Cl transport mod 3.7, Calpain2 inh -22, PKD1 kinase inh -2, Mdm2 ligase inh -2 and Arbovirus inh 20.
COc1ccc(C(c2nnnn2Cc2ccccc2)N2CCN(c3ccccc3)CC2)cc1 (stereo unspecified) was read as Cl transport mod -1.4, Calpain2 inh 13, PKD1 kinase inh -7 and Arbovirus inh 1.
For N#C/C(=C\C1=C(N2CCOCC2)C(=C/c2cccc([N+](=O)[O-])c2)/CC1)C(=O)Nc1ccccc1F the results were ROMK mod -3.4*, Cl transport mod -0.46, Calpain2 inh 1, PKD1 kinase inh -7, Mdm2 ligase inh 1, Arbovirus inh -9 and ROMK hit retest 0.061*.
Screening Cc1cccc(NC(=S)N(CCN(C)C)Cc2cc3cc(C)cc(C)c3[nH]c2=O)c1 returned ROMK mod -4.9*, Cl transport mod -0.11, Calpain2 inh -19, PKD1 kinase inh 7, Mdm2 ligase inh -10, Arbovirus inh 18 and ROMK hit retest 0.06*.
For O=C1CC(=O)CC(c2ccccc2Cl)C1 the results were Cl transport mod 0.44, Calpain2 inh -23, PKD1 kinase inh -2, Mdm2 ligase inh -2 and Arbovirus inh -7.
O=C(c1cccc(F)c1)N1CCN(C(=O)c2cc(-c3ccc(Cl)cc3Cl)on2)CC1 was read as ROMK mod -4.2*, Cl transport mod -1.1, Calpain2 inh 35, PKD1 kinase inh -14, Mdm2 ligase inh -18, Arbovirus inh -10 and ROMK hit retest inconclusive.
`O=C(CN1CCN(c2ccc([N+](=O)[O-])cc2)CC1)Nc1ccccn1` gave ROMK mod -3.2*, Calpain2 inh 3, PKD1 kinase inh -6, Mdm2 ligase inh -12, Arbovirus inh 9 and ROMK hit retest 0.054*.
Screening N#C/C(=C\c1ccncc1)c1nc2c(s1)CCCC2 returned ROMK mod -2*, Cl transport mod 1.3, Calpain2 inh -319, PKD1 kinase inh 3, Mdm2 ligase inh -17, Arbovirus inh 6 and ROMK hit retest 0.063*.
Screening COc1ccc(OC)c(/C=c2\sc3nc(-c4cccs4)nn3c2=O)c1 returned Calpain2 inh -83, PKD1 kinase inh -1, Mdm2 ligase inh -6, Arbovirus inh 1 and ROMK hit retest 0.062*.
CC(C)n1cnc2c(N(C)c3ccccc3)nc(N(CCN(C)C)Cc3ccccc3)nc21 was read as Cl transport mod -2.1, Calpain2 inh 7, Mdm2 ligase inh 35* and ROMK hit retest 0.052*.
`Cc1cc(C(C)(C)C)oc1C(=O)N(CC(=O)NC1CCCC1)Cc1ccccc1Cl` gave Calpain2 inh 50*, PKD1 kinase inh 5, Mdm2 ligase inh 6, Arbovirus inh -34 and ROMK hit retest 0.054*.
For O=C(O)C1CCN(c2c([N+](=O)[O-])cc(C(F)(F)F)cc2[N+](=O)[O-])CC1 the results were Calpain2 inh 20, PKD1 kinase inh 1, Mdm2 ligase inh -14 and Arbovirus inh 7.
`COc1ccc(N(CC(=O)Nc2ccccc2C(N)=O)S(=O)(=O)c2ccc(C)c([N+](=O)[O-])c2)cc1` gave ROMK mod 0.31, Cl transport mod 0.12, Calpain2 inh -33, PKD1 kinase inh 0, Mdm2 ligase inh -19, Arbovirus inh -2 and ROMK hit retest 0.067*.
For O=C(c1cc2nc(-c3ccc(Cl)cc3)cc(C(F)(F)F)n2n1)N1CCOCC1 the results were ROMK mod 0.57, Cl transport mod 0.32, Calpain2 inh -216, PKD1 kinase inh -13, Mdm2 ligase inh 10 and Arbovirus inh 4.
